Assay outcomes as filed in PubChem.
Rows were chosen to be rich in hits. Some 3.9% of all compounds tested hit in one or more screens of this group.
TAAR1 ag: agonists of human TAAR1. Q96RJ0. activation, % at 3 µM. CHO RD-HGA16 TAAR1, Fluo-8 calcium fluorescence; vehicle wells 0%, saturating PEA agonist 100%. 0.99% of 360,000 active. AID 624467;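 active = activation above the mean activation of all test compounds in the run plus 3 SD, cut at about 38% in these data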
Target sequence (Q96RJ0 whole entry, looked up): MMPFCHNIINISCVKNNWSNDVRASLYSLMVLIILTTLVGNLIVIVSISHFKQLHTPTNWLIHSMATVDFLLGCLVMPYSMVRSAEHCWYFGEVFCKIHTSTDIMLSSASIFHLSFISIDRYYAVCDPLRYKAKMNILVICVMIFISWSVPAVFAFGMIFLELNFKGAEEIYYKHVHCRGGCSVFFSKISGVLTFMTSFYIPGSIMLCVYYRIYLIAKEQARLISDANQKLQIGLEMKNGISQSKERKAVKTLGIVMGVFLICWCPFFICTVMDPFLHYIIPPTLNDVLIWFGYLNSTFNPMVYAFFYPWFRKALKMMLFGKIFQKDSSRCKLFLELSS
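Test system: RD-HGA16 (CHO) cells co-expressing Gα16 and hTAAR1 / Benchmarks: DMSO vehicle as 0%, PEA at EC100 as 100% / Repeats: no replicates (n 1) / Measure: % activation from peak over basal fluorescence ratio, DMSO-to-PEA scaled / Timing: 17-24 h plating, Fluo-8 75 min 37 °C, 30 min RT / Technique: kinetic Fluo-8 calcium fluorescence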
TMEM16A inh: blocks the mouse calcium-activated chloride channel TMEM16A. Q8BHY3. 1.2% of 310,000 active. normalized B-score (activity score, 25-100; higher = stronger inhibition) at 10 µM. AID 588511. HEK293 TMEM16A/YFP iodide influx fluorescence, ionomycin;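 active = ratio plate-corrected score three or more library SD toward inhibition, starting fluorescence score within five deviations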;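 note: score derived from kinetic fluorescence span divided by baseline fluorescence per well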
TAAR1 antagonist: human TAAR1 antagonism; CHO RD-HGA16 TAAR1, Fluo-8 calcium fluorescence, antagonist; inhibition, % at 3 µM; 1.5% of 360,000 active;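 active = inhibition above a per-plate cutoff, the mean inhibition of test compounds on that plate plus 3 SD, cut at about 49% in these data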;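 note: 0% = DMSO plus EC80 beta-PEA response and 100% = DMSO alone without agonist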
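Test system: hTAAR1-expressing CHO RD-HGA16 cells, Gα16-coupled; Probe or stimulus: EC80 β-phenethylamine stimulus; Compound dosing: single nominal final test compound concentration of 3 µM; Timing: 140 s kinetic read after compound, 140 s after agonist; Signal: Fluo-8 calcium-sensitive fluorescence; Measure: % inhibition of agonist calcium response; Controls: DMSO and EC80 PEA controls.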
CRFBP-R2 agonist: agonists of human CRF-binding protein/CRF-R2 receptor complex. activation, % at 13.2 µM. HEK293 CRF-R2/CRF-BP, calcium dye fluorescence (FLIPR); percent of saturating CRF peptide response. 0.46% of 350,000 active;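 active = activation of at least 50%, plus an integration ratio under a set limit after plate pattern correction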;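 note: plate controls were neutral control wells without compound for no effect and CRF at EC100 for full effect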
ANO1 activ: activators or potentiators of mouse TMEM16A chloride channel; HEK293 TMEM16A/YFP-H148Q/I152L, iodide quench fluorescence; stronger effect = lower value; Q8BHY3; B-score at 10 µM; 0.3% of 340,000 active;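 active = fluorescence-ratio B-score plate-corrected deviation score at least 3 library SD below zero, with starting fluorescence score within 5 deviations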;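 note: channel opened by trigger with iodide after compound preincubation; score built on the fluorescence ratio of max minus min over baseline; more negative score means more quench and so TMEM16A activation or potentiation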
CRFR2-BP antag: CRF-BP/CRF-R2 complex antagonism. HEK293 CRF-R2/CRF-BP, CRF-induced calcium fluorescence. inhibition, % at 11.8 µM. 0.59% of 350,000 active. AID 588475;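 active = inhibition of the ligand-induced calcium signal above about 50% at the single tested concentration, limit read from the data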
* = called active by the depositor; i = inactive; . = no result shown.

SMILES	TAAR1 ag	TMEM16A inh	TAAR1 antagonist	CRFBP-R2 agonist	ANO1 activ	CRFR2-BP antag
OC[C@@H]1CN(Cc2ccc(Cl)cc2)C[C@H](n2cnc3c(N4CCN(c5ccccc5)CC4)ncnc32)O1	6.2	.	2.7	.	.	.
O=C1c2cccnc2-c2ncccc21	1.1	i	0.6	-2.4	i	11.2
Cc1cc(C)c2c(=O)n(CC(=O)NCCCN3CCN(c4ccccc4F)CC3)sc2n1	.	100*	.	0.4	.	19.8
CC(C)C[C@H]1CN=C(Nc2ccccc2)N1CCc1cccc(F)c1	.	.	.	125.3*	-5.15*	-22.2
S=C(NC1CCCCC1)N1CCc2[nH]c3ccccc3c2C1	0.7	i	5.1	-0.7	i	2.8
CC(C)(C)N(Cc1ccccc1)C(=O)COC(=O)C1=NN(c2ccccc2)C(=O)CC1	-0.5	.	-11.7	-0.6	i	-21.0
COc1cccc(NC(=O)Cn2c3ccccc3c3nc4n(c(=O)c32)CCCS4)c1	0.5	i	-7.8	-2.4	-51.9*	12.1
COc1ccc(NS(=O)(=O)c2c(C)n(C)c(=O)n(C)c2=O)cc1OC	3.9	i	-41.0	-0.4	i	81.7*
CCn1c2ccccc2c2cc(NC(=O)c3ccc(=O)oc3)ccc21	6.5	i	-16.8	41.4	i	-47.8
C=C(CN(C)C)C(=O)c1ccc(OC2OC(COC(C)=O)C(OC(C)=O)C(OC(C)=O)C2OC(C)=O)cc1 (configuration not stated)	13.4	.	60.1*	4.7	i	17.8
COc1cccc(-c2ncc3ccccc3c2COC(=O)N2CCOCC2)c1	22.9	.	55.6*	0.3	i	-8.0
CN(C)S(=O)(=O)c1ccc(Cl)c(NC(=O)CNC2(C)CCS(=O)(=O)C2)c1 (configuration not stated)	1.7	.	-15.7	-0.8	i	113.3*
O=C1OCCC1Sc1nnc(-c2ccc(Cl)cc2Cl)o1 (configuration not stated)	0.2	25*	-5.1	-1.8	i	44.6
CSCCC(NS(=O)(=O)c1ccc(Cl)cc1)C(=O)OCC(=O)c1c(C)[nH]c2ccccc12 (configuration not stated)	19.1	i	80.7*	-1.9	i	-30.3
CCCN1CC(O)=C(C#N)C1=O	5.9	i	-2.9	-2.1	i	29.9
CN(NC(=O)c1ccccc1Cl)c1ncc(C(F)(F)F)cc1Cl	5.6	i	-13.9	-0.9	i	1.0
COc1ccc(Cl)cc1NC(=S)NCCc1ccc(S(N)(=O)=O)cc1	1.3	i	5.2	0.9	-6.17*	-22.2
CSCc1nc2scc(-c3ccccc3)c2c(=O)[nH]1	0.1	.	3.7	1.4	i	-12.1
CCOCCC(=O)Nc1ncc(S(=O)(=O)c2ccc([N+](=O)[O-])cc2)s1	22.1	.	3.4	14.7	.	-37.2
C=CCN1C(c2cccc(C(F)(F)F)c2)=CS/C1=C(\C#N)c1nnc(N2CCOCC2)n1-c1ccccc1	5.6	.	9.3	57.7*	.	-15.8
CCCC(=O)c1c[nH]c(C(=O)N2CCOCC2)c1	4.7	i	-4.0	1.1	i	12.0
COC(=O)c1ccc(CSc2nc3ccccc3c(=O)n2Cc2ccco2)o1	6.5	i	59.8*	1.9	i	18.9
COCc1c(C(=O)N2CCN(c3ccccc3C)CC2)oc2ccccc12	-0.8	.	16.8	1.2	i	17.9
COC1=C(Br)C(=O)c2ncccc2C1=O	25.8	.	0.3	-1.6	i	57.8*
CCCCCCCCCCCC(=O)c1c(O)cccc1O	1.1	100*	-7.6	0.4	i	14.9
SMILES	TAAR1 ag	TMEM16A inh	TAAR1 antagonist	CRFBP-R2 agonist	ANO1 activ	CRFR2-BP antag
CCOC(=O)Cn1ccc(NC(=O)c2ccc(F)cc2)n1	0.5	i	6.2	1.8	.	24.9
O=C(CSCC(=O)N1CCCCC1)Nc1nc(-c2cccs2)cs1	7.8	25*	19.4	1.6	i	-1.5
Cc1ccccc1S(=O)(=O)NC(=O)C1(C)CCN1C(=O)C1(c2ccc(Cl)cc2)CCC1 (configuration not stated)	1.8	.	2.0	.	.	.
Cc1ccc(CSC(Nc2ccc(F)cc2)=C(C#N)C#N)cc1	6.2	i	19.0	51.0*	i	71.8*
O=C(O)c1cccc(N/N=C/c2cc(Br)cc(Br)c2O)c1	-1.3	i	24.0	3.7	i	64.0*
Cc1cc(Cl)ccc1NC(=O)CN1CCC(C(O)(c2ccccc2)c2ccccc2)CC1	55.7*	i	15.3	1.1	i	-23.3
O=C(NCCNC(=O)c1ccc(Br)o1)c1ccc(Br)o1	3.4	i	0.7	-0.2	i	-6.9
CC(=O)C[C@H](O)CC(=O)[C@@H]1OC(=O)CCCCCc2ccccc21	-0.5	.	-5.8	-0.8	i	-11.8
Cc1ccc(-n2ncc3c2CCCC3NC(=O)CCCN2CCCCC2=O)cc1C (configuration not stated)	-1.0	i	-9.4	-0.4	i	-2.6
COc1ccc(CNC(=O)C(c2ccccc2F)N(C(=O)c2csnn2)C2CC2)cc1 (configuration not stated)	13.7	i	34.8	-4.5	i	-3.0
CC(=O)NC1=NN(C(C)=O)C(C)(c2ccccn2)S1 (configuration not stated)	9.8	i	-7.2	7.0	i	52.1*
C[C@H](NC(=O)C1CCN(S(=O)(=O)c2ccccc2)CC1)C(=O)NCc1ccc(F)cc1	4.8	i	4.1	-0.8	i	10.5
O=C(Cc1ccc(Nc2nc3ccc(Br)cc3[nH]2)cc1)NCCc1cccs1	11.1	i	21.1	1.1	i	-8.9
Cn1c(Sc2ccc(Br)cc2)c(C=O)c2ccccc21	6.3	100*	44.3	3.9	i	2.7
O=C(CCSc1ccc(Br)cc1)Nc1cccnc1	4.7	i	17.4	-1.0	i	110.2*
CS(=O)(=O)N(Cc1ccccc1)c1ccc(C(=O)N2CCOCC2)cc1	11.9	i	0.2	123.1*	i	-50.4
O=C(Nc1ccc(F)cc1)OC[C@@H]1CSCCS(=O)(=O)N1	4.5	.	-8.4	.	.	.
COc1ccccc1C1C2C(=O)N(c3ccccc3)C(=O)C2ON1c1ccccc1 (configuration not stated)	16.5	i	49.6*	0.8	i	9.7
Cc1ccc(CS(=O)(=O)c2ncc(Cl)c(C(=O)Nc3ccc(OC(F)F)cc3)n2)cc1	-1.4	i	27.6	0.1	i	54.4*
CN(C)c1ccc(C(C(=O)NCc2ccccc2)N(Cc2cccnc2)C(=O)c2snc(C(N)=O)c2N)cc1 (configuration not stated)	16.7	.	56.2*	0.5	i	8.6
O=C(COc1ccc(Cl)cc1Cl)Nc1ccccc1NS(=O)(=O)c1cccs1	5.6	i	-0.2	11.6	i	50.6*
